Measurements of several laboratories.
Target: MAP kinase-interacting serine/threonine-protein kinase 2 (MKNK2, Homo sapiens, UniProt Q9HBH9)

SMILES	assay	conditions	endpoint	result
Cn1nc(C(=O)NCc2ccc(C(=O)O)cc2)cc1-c1ccc2[nH]ccc2c1	cell-free assay, competition with immobilised ligand	0.1 µM	remaining binding	96%
Cc1sc(C(=O)NC2COC2)cc1-n1cc(NC(=O)Nc2c(F)cccc2Cl)cn1	enzyme activity, inhibitor	10 µM	remaining activity	83.4%
O=C(N[C@H]1CCCCC/C=C\C2C[C@@]2(C(=O)O)NC(=O)[C@@H]2C[C@@H](Oc3ccncc3)CN2C1=O)OC1CCCC1 (some centres unmarked)	binding, competition with immobilised ligand	1 µM	remaining binding	75%
Clc1ccc(Nc2nnc(Cc3ccncc3)c3ccccc23)cc1	cell-free assay	0.5 µM	remaining signal	101%
O=C(Nc1cnn(-c2csc(C(=O)NC3COC3)c2)c1)Nc1c(F)cccc1Cl	enzyme activity, inhibitor	5 µM	remaining activity	90.8%
CNC(=O)c1cc(Oc2ccc(NC(=O)Nc3ccc(Cl)c(C(F)(F)F)c3)cc2)ccn1	enzyme activity, inhibitor	0.3 µM	inhibition	61%
O=C1Nc2ccc(Cl)cc2C1=Cc1cc(Cl)c(O)c(Cl)c1	cell-free assay	0.5 µM	remaining signal	88.7%
CC(C)(O)[C@H]1CC[C@H](Nc2ccc3ncc(-c4cccc(C(F)(F)F)c4)n3n2)CC1	enzyme activity, inhibitor	1 µM	remaining activity	66.5%
CS(=O)(=O)N1CCCC(NC(=O)[C@H](CCC2CCCCC2)NC(=O)c2ccc(CNC(=O)c3cnc4ccccn34)cc2)C1 (some centres unmarked)	cell-free assay, competition with immobilised ligand	0.1 µM	remaining binding	84%
Nc1nc(Nc2ccccc2)sc1C(=O)c1c(F)cccc1F	enzyme activity, inhibitor	10 µM	remaining activity	99%
COc1cc(-c2cn(C3CCc4ccccc4N(CC(F)(F)F)C3=O)nn2)ccc1-n1ccc(C)n1 (centres unmarked)	cell-free assay, competition with immobilised ligand	1 µM	remaining binding	66%
FC(F)(F)Oc1cccc(-c2cnc3ccc(-c4ccncc4)nn23)c1	enzyme activity, inhibitor, radiometric	5 µM	activity vs control	81%
N#CCCc1ccc2c(c1)-c1[nH]c3ccc([N+](=O)[O-])cc3c1CC(=O)N2	cell-free assay	0.5 µM	remaining signal	87.7%
CC(=O)C1=C(C)N(c2cccc(C(F)(F)F)c2)C(=O)N[C@@H]1c1ccc(C#N)nc1	cell-free assay, competition with immobilised ligand	1 µM	remaining binding	84.8%
Cc1ccc(NC(=O)c2ccc(C)c(C(F)(F)F)c2)cc1C#Cc1nn(C2CCC(O)CC2)c2ncnc(N)c12 (centres unmarked)	cell-free assay	10 µM	remaining signal	96%
O=C(CSc1nc2nccnc2c(=O)n1CCc1ccccc1)Nc1nccs1	enzyme activity, inhibitor	10 µM	inhibition	-11%

SMILES	assay	conditions	endpoint	result
Cc1ccc(Nc2nccc(N(C)c3ccc4c(C)n(C)nc4c3)n2)cc1S(N)(=O)=O	enzyme activity, inhibitor	0.3 µM	inhibition	3%
CCC(=O)N[C@H]1CC[C@@H](C(=O)N(C)c2ccc(-c3nc4ccccc4o3)cc2)C1	cell-free assay, competition with immobilised ligand	1 µM	remaining binding	100%
CSc1nc(C)c(-c2ccnc(Nc3ccc(N4CCOCC4)cc3)c2)[nH]1	enzyme activity, inhibitor	10 µM	inhibition	94.9%
FC(F)c1nc2ccccc2n1-c1nc(N2CCOCC2)nc(N2CCOCC2)n1	enzyme activity, inhibitor	10 µM	remaining activity	101%
CCN(CC)c1ccc(C2=NNC(=O)CC2C)cc1[N+](=O)[O-] (centres unmarked)	enzyme activity, inhibitor	10 µM	remaining activity	25%
COc1cc(Nc2cnc(C#N)c(O[C@H](C)CN(C)C)n2)ncc1-c1cnn(C)c1	enzyme activity, inhibitor, radiometric	10 µM	remaining activity	112%
COc1cc(/C=C/C(=O)CC(=O)/C=C/c2ccc(O)c(OC)c2)ccc1O	enzyme activity, inhibitor	1 µM	activity vs control	129%
COc1cc(Cl)c(C(=O)N[C@@H](CN[C@H]2CC[C@@H](N)CC2)Cc2ccc(C#N)cc2)cc1-c1ccc(CN[C@H](C)c2ccc(C)cc2)o1	enzyme activity, inhibitor	1 µM	remaining activity	102%
COc1cc2c(N3CCN(C(=O)Nc4ccc(OC(C)C)cc4)CC3)ncnc2cc1OCCCN1CCCCC1	cell-free assay	0.5 µM	remaining signal	99%
Cc1cnc(NC2CCOCC2)nc1-n1cnc(C(=O)NC(CN)c2cc(F)cc(Cl)c2)c1 (centres unmarked)	enzyme activity, inhibitor, radiometric	1 µM	remaining activity	25%
Oc1cccc(-c2nc(N3CCOCC3)c3oc4ncccc4c3n2)c1	enzyme activity, inhibitor	10 µM	remaining activity	90%
CCN(CC)CCNC(=O)c1c(C)[nH]c(/C=C2\C(=O)Nc3ccc(F)cc32)c1C	enzyme activity, inhibitor	10 µM	inhibition	6%
CSc1cccnc1N1CCN(Cc2nc3ccccc3[nH]2)CC1	cell-free assay, competition with immobilised ligand	1 µM	remaining binding	75%
CC(C)(C)c1nc(-c2cccc(NS(=O)(=O)c3c(F)cccc3F)c2F)c(-c2ccnc(N)n2)s1	enzyme activity, inhibitor, radiometric	1 µM	remaining activity	63%
C[C@@H]1CN(c2cc(-c3nn(C)c4ccc(OC5(C)CC5)cc34)ncn2)C[C@H](C)O1	cell-free assay, competition with immobilised ligand	1 µM	remaining binding	67%
C=CC(=O)Nc1cc(Nc2nccc(Nc3cc(Cl)c(F)cc3C(C)(C)O)n2)c(OC)cc1N1CC[C@@H](N(C)C)C1	enzyme activity, inhibitor	1 µM	inhibition	67%
